Compound activity deposited in PubChem BioAssay by The Scripps Research Institute Molecular Screening Center.
OX1R antag-1 = OX1R (HCRTR1) antagonists, primary screen, fluorescence, CHO/OX1R cells, Fluo-8 calcium, orexin A; Fluo-8 calcium fluorescence; inhibition, % at 5 µM; 0.43% of 330,000 active; AID 434989, 2010;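 active = inhibition above its plate's threshold, mean inhibition of all tested compounds on the plate plus 3 SD, cut at about 37% in these data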
CHO parental Ca = ATP-evoked calcium signal inhibitors, parental CHO, primary screen, counter-screen for OX1R antagonist project, cell-based, fluorescence, Fluo-8 calcium dye. inhibition, % at 5.6 µM. parental CHO-K1, ATP-induced calcium, Fluo-8 fluorescence. 0.63% of 330,000 active. AID 463079, 2010;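 active = inhibition above that plate's mean sample inhibition plus 3 SD, cut at about 26% in these data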
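Measured by: calcium-sensitive Fluo-8 fluorescence / Test system: CHO parental line / Controls: ATP-challenged DMSO wells low, unchallenged DMSO wells high / Measure: % inhibition / Compound: single nominal dose of 5.6 µM per compound / Replicates: single well per compound, no replicates / Reagent: ATP as calcium-mobilizing challenge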
TAAR1 agonist = human TAAR1 agonists, primary screen, Fluo-8 calcium fluorescence, CHO RD-HGA16 cells. vehicle wells 0%, saturating PEA agonist 100%. activation, % at 3 µM. 0.99% of 360,000 active. AID 624467, 2012;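 active = activation above the mean activation of all test compounds in the run plus 3 SD, cut at about 38% in these data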
Target sequence (Q96RJ0 whole entry, looked up): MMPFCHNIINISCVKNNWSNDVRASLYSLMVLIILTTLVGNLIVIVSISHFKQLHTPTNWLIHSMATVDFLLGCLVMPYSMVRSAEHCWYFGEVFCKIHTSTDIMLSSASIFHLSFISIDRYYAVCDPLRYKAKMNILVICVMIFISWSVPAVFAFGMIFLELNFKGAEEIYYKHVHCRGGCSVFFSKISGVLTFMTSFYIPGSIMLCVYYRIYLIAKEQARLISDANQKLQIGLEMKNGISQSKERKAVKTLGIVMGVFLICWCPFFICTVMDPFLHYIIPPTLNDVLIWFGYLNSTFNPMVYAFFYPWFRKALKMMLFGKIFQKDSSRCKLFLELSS
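Test system: RD-HGA16 (CHO) cells co-expressing Gα16 and hTAAR1 / Benchmarks: DMSO vehicle as 0%, PEA at EC100 as 100% / Repeats: no replicates (n 1) / Measure: % activation from peak over basal fluorescence ratio, DMSO-to-PEA scaled / Timing: 17-24 h plating, Fluo-8 75 min 37 °C, 30 min RT / Technique: kinetic Fluo-8 calcium fluorescence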
OX1R antag-2 = antagonists of human orexin 1 receptor (OX1R). inhibition, % at 6.6 µM. 1.8% of 330,000 active. OX1R-expressing cells, FRET antagonist read-out. Orexin/Hypocretin receptor type 1 (Homo sapiens), O43613; in the data active = inhibition mostly above about 38%, no sharp cut-off; inactive = mostly below about 40%
GalR3 antag = GalR3 antagonists in HEK293 cells, primary screen, cell-based, fluorescence readout. Galanin receptor type 3 (Homo sapiens), O60755. HEK293 GalR3-CNG cAMP membrane potential fluorescence; galR3 body fused to GalR1 C-terminus. inhibition, % at 3 µM. 0.44% of 360,000 active;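 active = inhibition above the screen-wide average plus 3 SD, cut at about 13% in these data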;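 also: forskolin and galanin both at EC90 stimulate the cells; cAMP rise reported by CNG channel membrane potential dye signal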
Target sequence (O60755 1-299 limits assumed): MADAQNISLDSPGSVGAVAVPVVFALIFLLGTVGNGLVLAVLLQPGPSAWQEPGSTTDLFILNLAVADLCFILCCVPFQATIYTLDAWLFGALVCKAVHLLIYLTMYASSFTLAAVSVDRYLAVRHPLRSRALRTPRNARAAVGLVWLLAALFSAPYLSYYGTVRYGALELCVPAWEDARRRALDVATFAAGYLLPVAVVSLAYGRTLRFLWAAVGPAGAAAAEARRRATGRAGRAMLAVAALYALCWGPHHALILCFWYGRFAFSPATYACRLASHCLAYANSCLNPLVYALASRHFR
TAAR1 antag = human TAAR1 antagonists, primary screen, Fluo-8 calcium fluorescence, CHO RD-HGA16 cells. AID 624466, 2012. antagonist. Trace amine-associated receptor 1 (Homo sapiens), Q96RJ0. 1.5% of 360,000 active. inhibition, % at 3 µM;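 active = inhibition above a per-plate cutoff, the mean inhibition of test compounds on that plate plus 3 SD, cut at about 49% in these data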
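System: CHO RD-HGA16 cells bearing hTAAR1. Reagent: EC80 β-phenethylamine stimulus. Schedule: seeding 17-24 h prior, 75-min 37 °C, 30-min RT dye loading. Signal: Fluo-8 intracellular calcium dye fluorescence, real-time kinetic reads. Read-out: % inhibition from peak post-agonist over basal fluorescence ratio. Benchmarks: vehicle wells and EC80 agonist wells. Replicates: n of 1.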
Each line names hits and unclear results; the compound was inactive in the other large screens. This is a sample that favours compounds with a hit; in the whole collection about 4.2% have one here.

COc1cccc2c1C(=O)c1c(O)c3c(c(O)c1C2=O)C[C@@](O)(C(=O)CO)C[C@@H]3O[C@H]1C[C@H](N)[C@@H](O)[C@H](C)O1	OX1R antag-2 41 (no result: TAAR1 agonist, GalR3 antag, TAAR1 antag)
CCCCCn1c(=O)[nH]c2cc(C(=O)NCCN3CCOCC3)ccc2c1=O	none
COc1ccc(Nc2ccc(N3C(=O)CC(C)C3=O)cc2[N+](=O)[O-])cc1OC (configuration not stated)	OX1R antag-2 40
N#CC1=C(N)NC(SCc2ccc(Cl)cc2)=C(C#N)C12CCCCC2	OX1R antag-1 54.3, CHO parental Ca 46.9, TAAR1 antag 61.7
Cc1ccc(S(=O)(=O)Cc2cc(F)c([N+](=O)[O-])cc2[N+](=O)[O-])cc1	OX1R antag-1 59.6, CHO parental Ca 56.5, OX1R antag-2 40.9 (no result: TAAR1 agonist, GalR3 antag, TAAR1 antag)
O=C(CN1CCOCC1)NNC(=S)Nc1ccccc1	none
Cc1nc2ccccc2cc1OCc1ccccc1	CHO parental Ca 37
COc1ccc(N2C(=O)c3cccc4cccc(c34)C2=O)cc1	none
COc1ccc(CCNC(=O)c2cc3c(=O)n4ccccc4nc3n(CCCN3CCOCC3)c2=N)cc1	OX1R antag-2 51.1
Cc1ccc(S(=O)(=O)N2CCOCC2)c2nsnc12	OX1R antag-2 41
COC(=O)c1c(NC(=O)c2ccco2)sc(C)c1C	OX1R antag-2 59
COc1ccc(OC)c(S(=O)(=O)NC2CC2)c1	none
NCCNc1ccc([N+](=O)[O-])c(Sc2nc3ccccc3[nH]2)c1	none
CC(C)(C)C(=O)N1CCC(O)(CS(=O)(=O)Cc2ccccc2)CC1	none
CCOC(=O)c1c(-c2ccc(F)cc2)csc1NC(=O)C1CC=CCC1C(=O)O (configuration not stated)	none
COc1ccccc1OCC#CCSc1ncccn1	none
CSC1=NC(C)(C)CC2(C)Nc3ccccc3N12 (configuration not stated)	none
CCC1(c2ccc(OC)cc2)NC(=O)N(CC(=O)c2ccc3c(c2)OCCO3)C1=O (configuration not stated)	TAAR1 agonist 37.7
COc1cc(OC)nc(Nc2nc(C(N)Cc3ccc(Cl)cc3)cs2)n1 (configuration not stated)	TAAR1 agonist 47 (no result: OX1R antag-1, CHO parental Ca, OX1R antag-2)
CCc1ccc([C@@H]2CC=C(C(=O)O)[C@H](c3cccc(Cl)c3)N2S(=O)(=O)c2ccc(C)cc2)cc1	OX1R antag-2 70.8
CN1CCc2[nH]c3ccc(C(=O)NN)cc3c2C1	none
CCCN(CC(=O)Nc1ccccc1OC)C(=O)c1ccc(S(=O)(=O)NCc2ccco2)cc1	none
Cc1cccc(N(CC(=O)NCCSc2ccccn2)S(=O)(=O)c2ccccc2)c1	none
CC(=O)c1cccc(NC(=O)C2CCCN2S(=O)(=O)c2cccc3cccnc23)c1 (configuration not stated)	OX1R antag-2 67
Cc1ccccc1-c1nc(CS(=O)CC(=O)NCCc2ccc(Cl)cc2)c(C)o1 (configuration not stated)	none
O=C(NCCc1ccc(Cl)cc1)Nc1ccc(Cl)cc1	TAAR1 agonist 42
O=C(O)CC1NC(=S)N(c2ccccc2)C1=O (configuration not stated)	none
O=C1C(Cl)=C(Nc2ccccc2)C(=O)c2ccccc21	none
COC(=O)c1cc(C(=O)Nc2ccc(C)cn2)cc([N+](=O)[O-])c1	OX1R antag-2 50
O=C(Cc1cccs1)N=Nc1c(O)[nH]c2ccc(Br)cc12	none
COc1cc(/C=N/NC(=O)c2cccc(S(=O)(=O)N3CCCC3)c2)cc(OC)c1O	none
COc1ccc(-c2nc3ccc(C)cn3c2NCc2ccccc2)cc1SC1CCCCC1	OX1R antag-1 76.6, CHO parental Ca 93.6 (no result: TAAR1 agonist, GalR3 antag, TAAR1 antag)
CCOC(CCNC(=O)c1cc(-c2cccs2)nc2ccccc12)OCC	TAAR1 antag 49
C#CCN1CC(COc2ccccc2)Oc2cccc(Oc3ccc(OC)cc3)c2S1(=O)=O (configuration not stated)	none (no result: OX1R antag-1, CHO parental Ca, OX1R antag-2)
C#CCOC(=O)c1ccccc1C(=O)n1nnc2ccccc21	none
O=C1CCCc2c1nc(-c1ccc([N+](=O)[O-])cc1)n2O	OX1R antag-2 48.4
O=C(CNC(=O)c1ccc(-c2ccccc2)cc1)OCc1ccc(Br)cc1	none (no result: OX1R antag-1, CHO parental Ca, OX1R antag-2)
Cc1ccccc1NC(=O)c1ccc(CN2CCc3ccccc3C2)cc1	none
Cc1ccccc1NC1=C/C(=N\S(=O)(=O)c2ccc(C(=O)O)cc2)c2ccccc2C1=O	OX1R antag-2 59.3
S=C(NCCCCN(Cc1ccc(Cl)cc1)c1ccc(Br)cn1)NCCCc1cnc[nH]1	TAAR1 agonist 38.0 (no result: OX1R antag-1, CHO parental Ca, OX1R antag-2)
COc1ccc2c(c1)C(=NN)c1cc(OC)ccc1-2	OX1R antag-2 55.0
O=C(Nc1ccccc1N1CCOCC1)c1ccc(Cl)c(S(=O)(=O)NCc2ccco2)c1	none
CCOc1ccc(N)c(SSc2cc(OCC)ccc2N)c1	CHO parental Ca 46.6
Cc1ccc(C(C)C)c(OCCNCCc2ccccc2)c1	TAAR1 agonist 44
CN1C(C(=O)N2CCc3ccccc3C2)=CC(c2ccc(F)cc2)=NS1(=O)=O	TAAR1 agonist 42.2
CC(C)(Oc1ccc(Cl)cc1)C(=O)Nc1ccncc1	CHO parental Ca 37
O=C(NCCN1CCN(Cc2ccccc2)CC1)Nc1cc(Cl)cc(Cl)c1	TAAR1 agonist 43.6
COc1cc(/C=C/C(=O)NC(=O)c2ccccc2O)ccc1OC(C)=O	OX1R antag-2 66
CC(C)NS(=O)(=O)c1ccc(CCC(=O)Nc2cc(Cl)ccc2Oc2ccccc2)cc1	CHO parental Ca 44 (no result: TAAR1 agonist, GalR3 antag, TAAR1 antag)
Cc1cc(NC(=O)c2ccc(-c3ccccc3F)o2)no1	none
O=C(NCc1nc2ccccc2[nH]1)c1ccc(Cl)c(S(=O)(=O)N2CCCC2)c1	none
Cc1cc(C)c(S(=O)(=O)/N=C2/C=C(Sc3ncn[nH]3)C(=O)c3ccccc32)cc1C	OX1R antag-2 63.0
Cc1cc(C)c(CN2CCN(C(=O)Cn3cnc(C(=O)Nc4ccc(C)c(C)c4)n3)CC2)c(C)c1	OX1R antag-1 59.3, CHO parental Ca 55.4, TAAR1 antag 56.3
COc1ccc(C(=O)Oc2ccc[nH]c2=O)cc1	none
O=c1cc(-c2ccccc2Cl)oc2c(NS(=O)(=O)c3cc(Cl)cc(Cl)c3O)ccc(O)c12	CHO parental Ca 75.1, OX1R antag-2 70.4 (no result: TAAR1 agonist, GalR3 antag, TAAR1 antag)
CN1C(=O)CSc2ccc(NC(=O)NCc3ccccc3)cc21	none
CCCCCCc1cc2cc(S(=O)(=O)c3ccc(C)cc3)c(=O)oc2cc1O	none
Cc1nc2ncnn2c(N2CCC(C(=O)NCC3CCCO3)CC2)c1Cc1ccccc1 (configuration not stated)	none (no result: TAAR1 agonist, GalR3 antag, TAAR1 antag)
Cc1c(Cc2ccccc2)sc(NC(=O)c2ccco2)c1C(N)=O	none
C[C@@H](C(=O)Nc1ccc2ccccc2c1)[C@H]1C[C@]1(C)[C@H](NC(=O)c1cnccn1)c1ccccc1	OX1R antag-2 69
O=C(C1CCCN(S(=O)(=O)c2cccc3nonc23)C1)N1CCN(c2cccc(Cl)c2)CC1 (configuration not stated)	TAAR1 antag 49.1
